Source: PubChem BioAssay
Arbovirus anti – blocks arbovirus infection; hit rate 0.37% among 200,000; inhibition, % at 10 µM; arbovirus infection cell-based antiviral screen; in the data active means inhibition above about 30%
NCF1 inh – inhibitors of human p47phox binding | inhibition, % at 24.7 µM | P14598 | p47phox/p22phox peptide binding, fluorescence polarization, 2 h | AID 1274 | hit rate 0.53% among 220,000;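 active means inhibition above about 30%, limit read from the data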
WT yeast gro inh – growth inhibition of WT yeast, mitochondrial fusion screen; inhibition, % at 10 µM; mitochondrial fusion phenotypic screen, WT strain; hit rate 2.1% among 190,000; AID 1362; in the data active means inhibition above about 58%; tested in S. cerevisiae
Hck Nef HTS – human Hck-Nef kinase inhibition; P08631; Recombinant Hck-YEEI plus Nef, Z-Lyte FRET kinase assay; inhibition, % at 20 µM; hit rate 0.68% among 220,000;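 active means Hck-Nef kinase inhibition above about 50%, limit read from the data; inactive means inhibition below that limit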
Target sequence (P08631 whole entry, looked up): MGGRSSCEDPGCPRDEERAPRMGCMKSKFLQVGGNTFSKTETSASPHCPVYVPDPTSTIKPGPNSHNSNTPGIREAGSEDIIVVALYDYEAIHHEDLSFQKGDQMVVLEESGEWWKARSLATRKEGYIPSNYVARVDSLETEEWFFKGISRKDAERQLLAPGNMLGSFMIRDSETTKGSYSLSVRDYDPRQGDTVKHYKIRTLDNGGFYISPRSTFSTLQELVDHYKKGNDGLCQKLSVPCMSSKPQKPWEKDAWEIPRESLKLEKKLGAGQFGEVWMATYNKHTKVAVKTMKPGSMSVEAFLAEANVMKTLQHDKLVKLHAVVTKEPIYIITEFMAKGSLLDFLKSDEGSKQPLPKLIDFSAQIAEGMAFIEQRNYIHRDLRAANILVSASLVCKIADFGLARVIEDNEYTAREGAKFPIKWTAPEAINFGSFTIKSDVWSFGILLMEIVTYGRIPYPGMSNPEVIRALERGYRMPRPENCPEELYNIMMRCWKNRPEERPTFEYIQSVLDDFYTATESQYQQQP
RAM network inh – blocks the yeast RAM network; S. cerevisiae dse1pr::URA3 reporter, 5-FOA growth OD615, 2 d; analog-sensitive cbk1-as2 kinase mutant strain; hit rate 1.8% among 190,000; inhibition, % at 50 µM;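 active means inhibition above a set limit, 3 SD over mean compound inhibition, cut at about 8.4% in these data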;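 further: inhibition rescues growth on 5-FOA so higher OD means more RAM inhibition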
Biofilm kill mix – mixtures killing C. albicans biofilm; hit rate 0.02% among 120,000; C. albicans biofilm persisters + clotrimazole, fluorescence viability; primary screen in compound mixtures of four per well; inhibition, % at 7.6 µM;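 active means inhibition above 30.3% in the primary screen of four-compound pools, then above 30% when the compound was retested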;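 further: compounds exposed to preformed 24 h biofilms for 48 h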
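Probe or stimulus – Clotrimazole 50 µg/mL co-treatment · System – C. albicans biofilms · Schedule – 24 h biofilm formation, then 48 h compound exposure, 37 °C · Evaluation – percent inhibition of biofilm viability · Technique – 2-h Alamar Blue fluorescence, 535/590 nm excitation/emission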
Hck-Nef confirm – Hck-Nef kinase inhibition, confirmation | calls only at 10 µM | Recombinant Hck-YEEI:Nef, Z-Lyte FRET kinase assay | AID 463188 | hit rate 28% among 1,300 | shares compounds with Hck Nef HTS;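 active means average inhibition of at least 50%, with Z-scores no higher than 3 in both the phospho-tyrosine peptide and fluorescence counterscreens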
A number is an active result; 0 = inactive; - = not tested or not shown; + = active, no number. Most compounds without a hit are left out; they make up all but 4.6% or so of the library.

SMILES	Arbovirus anti	NCF1 inh	WT yeast gro inh	Hck Nef HTS	RAM network inh	Biofilm kill mix	Hck-Nef confirm
COc1cccc(N=c2oc3ccc(OC)cc3cc2-c2nc3ccccc3[nH]2)c1	0	0	0	99	0	-	+
O=C(c1ccco1)N(Cc1ccc2c(c1)OCO2)Cc1cc2cc3c(cc2[nH]c1=O)OCO3	-	0	-	126	-	0	0
COc1ccc(C)c2sc(=NC(=O)c3ccc(C(C)=O)cc3)n(C)c12	-	0	-	0	-	0	-
OCCCNc1cc(-c2ccnc(Nc3cccc(Cl)c3)n2)ccn1	-	0	-	85	-	0	+
CCOC(=O)c1cc(-c2ccccc2)sc1NC(=O)COC(=O)c1cccc(S(N)(=O)=O)c1	0	0	0	58	0	0	+
O=C(c1cc(COc2ccc(F)cc2Cl)on1)N1CCc2ccccc2C1	0	0	0	0	10	0	-
Cc1ccc(Oc2ccc(C(F)(F)F)cc2[N+](=O)[O-])c([N+](=O)[O-])n1	-	0	-	52	-	0	0
CCCCNCc1cccn1-c1ccccc1	0	0	0	0	0	0	-
O=C(O)c1cnn2c(-c3ccc(F)cc3)ccnc12	0	0	0	0	0	0	-
COc1ccccc1-n1nc(C)c(-c2ccccc2)c1N	0	0	0	0	0	0	-
COc1cccc(CC2(CO)CCCN(Cc3ccc(C)s3)C2)c1 (centres undefined)	0	0	0	0	0	0	-
CC1=NNC(=O)/C1=C\c1cn(-c2ccccc2)nc1-c1cccs1	0	0	0	99	0	0	+
COc1ccc(-c2cc3ccccc3oc2=O)cc1NC(=O)c1ccc(Br)o1	0	41	0	77	0	-	0
CCc1cccc(C)c1NC(=S)N(Cc1cccnc1)Cc1ccco1	0	0	0	0	0	0	-
O=C(/C=C/c1ccco1)NC(=S)Nc1ccccc1O	0	0	0	53.7	0	0	+
COc1ccc(CCNC(=O)Cn2nc(C(=O)O)c3ccccc3c2=O)cc1OC	0	0	0	0	0	0	-
COc1ccc(CN2CCN(Cc3ccon3)CC2CCO)c(C)c1C (centres undefined)	-	0	-	0	-	0	-
CCc1cc(SC#N)cc(CC)c1NC(=O)CCl	0	0	0	0	0	0	-
Cc1ccc(NC(=O)Cn2ccc([N+](=O)[O-])n2)cc1C	0	0	0	0	0	0	-
O=c1cc(-c2ccc(O)c(O)c2)oc2cc(O)cc(O)c12	-	0	-	91	-	0	+
Cc1cccnc1NC(=S)NC(=O)/C=C/c1ccco1	0	0	0	0	0	-	-
CCOC(=O)c1c(NC(=O)/C=C/C(=O)O)sc(C)c1-c1ccc(F)cc1	0	0	0	51.3	0	0	+
COc1ccc(/C=N/NC(=O)c2ccn[nH]2)cc1COc1ccc(F)cc1	0	0	0	0	0	-	-
CCOC(=O)c1nnn2c1nc(Nc1cccc(C(F)(F)F)c1)c1ccccc12	-	0	-	66	-	0	0
CCN(CC)C(=O)Oc1ccc2ccccc2c1Br	0	0	0	0	0	0	-
SMILES	Arbovirus anti	NCF1 inh	WT yeast gro inh	Hck Nef HTS	RAM network inh	Biofilm kill mix	Hck-Nef confirm
Cc1c(Nc2ccc(C=O)cc2)c(=O)n(-c2ccccc2)n1C	0	0	0	0	0	0	-
COc1ccc(Cl)cc1NC(=S)N1CCN(C(=O)C2CCCO2)CC1 (centres undefined)	0	0	0	0	0	0	-
CCn1c(C)nc2cc(C(=O)N/N=C/c3ccc(O)c(O)c3O)ccc21	0	0	0	75	0	0	+
C/C(=N\NC(=O)c1ccccc1O)C1C(=O)c2ccccc2C1=O	0	0	0	0	0	-	-
O=c1ccc2[n+]([O-])c3ccc(O)cc3oc-2c1	-	0	-	51	-	0	0
Cc1ccc(NC(=S)NC(=O)/C=C/c2ccco2)c(O)c1	0	0	0	84.7	0	0	+
COc1ccc(CC(=O)Nc2c3c(nn2-c2cccc(Cl)c2)CS(=O)(=O)C3)cc1	0	0	0	0	9.2	-	-
O=C1COc2ccc(C(=O)CSc3nc4ccccc4c(=O)n3-c3ccc(Cl)c(Cl)c3)cc2N1	0	0	0	63.9	0	0	0
NC(=S)N/N=C/c1coc2ccc(Cl)cc2c1=O	0	0	0	66.0	0	0	+
Cc1ccc(Sc2ccc(NC(=O)CCl)cc2)c(C)c1	0	0	64	0	0	0	-
Cc1ccc(-c2nc(N)s[n+]2-c2ccccc2)cc1	0	93.0	0	101.0	0	0	+
